Converted amounts (≈) assume the structure as drawn.
Key:
[1] = Ratio of EC50 for human HepG2 cells to EC50 for Plasmodium falciparum K1 infected in human erythrocytes
HepG2 = test: Cytotoxicity against human HepG2 cells assessed as intracellular ATP level after 72 hrs by Celltiter-Glo luminescent assay; assay type: cell-based; conditions: HepG2, 72 h
[2] = Dissociation constant, pKa of the compound; assay type: physicochemical
[3] = Ratio of EC50 for human HepG2 cells to EC50 for Plasmodium falciparum 3D7 infected in human erythrocytes
[4] = Solubility of the compound at pH 7.4 after 18 hrs by UV spectroscopic analysis; assay type: physicochemical; conditions: buffer
Summary of the method: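 Kinetic solubility. A 10 mM stock is diluted 1:100 into PBS pH 7.4 and incubated 18 h at room temperature, then filtered; the filtrate is mixed 1:1 with 1-propanol. UV spectrum (250–500 nm) compared by AUC with a 1-propanol/PBS reference. Single experiment in triplicate.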

Plasmodium falciparum [5] = test: Antimalarial activity against chloroquine-resistant Plasmodium falciparum K1 infected in human erythrocytes assessed as reduction in parasitemia after 72 hrs by spectrophotometry; assay type: functional, organism-based; conditions: K1, 72 h
Plasmodium falciparum [6] = test: Antimalarial activity against chloroquine-sensitive Plasmodium falciparum 3D7 infected in human erythrocytes assessed as reduction in parasitemia after 72 hrs by spectrophotometry; assay type: functional, organism-based; conditions: 3D7, 72 h
Plasmodium falciparum [7] = test: Ratio of EC50 for chloroquine-resistant Plasmodium falciparum K1 infected in human erythrocytes to EC50 for chloroquine-sensitive Plasmodium falciparum 3D7 infected in human erythrocytes; assay type: functional
[8] = Permeability of the compound at pH 7.4 after 30 mins by PAMPA; assay type: ADME; conditions: read-out: permeability
Summary of the method: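 PAMPA at pH 7.4. A 10 mM DMSO stock is diluted into system solution buffer; its UV spectrum serves as reference. Membrane painted with GIT lipid, acceptor chamber holds acceptor solution buffer. Sandwich stirred for 30 min, aqueous boundary layer set to 40. Donor and acceptor UV spectra read at 250–500 nm. Permeability coefficient from the AUCs of reference, donor and acceptor. Single experiment in triplicate.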

## COc1ccc(F)cc1CNCCCNc1ccnc2cc(-c3ccc(F)cc3)ccc12
[1]
  Ratio EC50: 7.9
HepG2
  EC50: 0.77 µM
[2]
  pKa: 9.47
[3]
  Ratio EC50: 44
[4]
  solubility at 18 h: 32 µM (≈ 13.9 µg/mL)
Plasmodium falciparum [5]
  EC50: 0.097 µM
Plasmodium falciparum [6]
  EC50: 0.018 µM
Plasmodium falciparum [7]
  Ratio EC50: 5.5
[8]
  Papp at 0.5 h: 2370 nm/s

## FC(F)(F)c1ccc(-c2ccc3c(NCCCNCc4ccc5c(c4)OCO5)ccnc3c2)cc1
[1]
  Ratio EC50: 19.2
HepG2
  EC50: 1.89 µM
[2]
  pKa: 9.47
[3]
  Ratio EC50: 74.5
[4]
  solubility at 18 h: 32 µM (≈ 15.3 µg/mL)
Plasmodium falciparum [5]
  EC50: 0.098 µM
Plasmodium falciparum [6]
  EC50: 0.025 µM
Plasmodium falciparum [7]
  Ratio EC50: 3.9
[8]
  Papp at 0.5 h: 2370 nm/s

## c1ccc(-c2ccc3c(NCCCNCc4ccco4)ccnc3c2)cc1
[1]
  Ratio EC50: 46.4
HepG2
  EC50: 5.92 µM
[2]
  pKa: 9.47
[3]
  Ratio EC50: 291.6
[4]
  solubility at 18 h: 32 µM (≈ 11.4 µg/mL)
Plasmodium falciparum [5]
  EC50: 0.128 µM
Plasmodium falciparum [6]
  EC50: 0.02 µM
Plasmodium falciparum [7]
  Ratio EC50: 6.3
[8]
  Papp at 0.5 h: 2370 nm/s

## COc1cccc(CNCCCNc2ccnc3cc(-c4cc(C(F)(F)F)cc(C(F)(F)F)c4)ccc23)c1O
[1]
  Ratio EC50: 4.5
HepG2
  EC50: 0.94 µM
[2]
  pKa: 9.47
[3]
  Ratio EC50: 32.4
[4]
  solubility at 18 h: 32 µM (≈ 17.6 µg/mL)
Plasmodium falciparum [5]
  EC50: 0.209 µM
Plasmodium falciparum [6]
  EC50: 0.029 µM
Plasmodium falciparum [7]
  Ratio EC50: 7.2
[8]
  Papp at 0.5 h: 2370 nm/s

## FC(F)(F)c1ccc(-c2ccc3c(NCCCNCc4ccco4)ccnc3c2)cc1
[1]
  Ratio EC50: 15.5
HepG2
  EC50: 3.47 µM
[2]
  pKa: 9.47
[3]
  Ratio EC50: 171
[4]
  solubility at 18 h: 32 µM (≈ 13.6 µg/mL)
Plasmodium falciparum [5]
  EC50: 0.223 µM
Plasmodium falciparum [6]
  EC50: 0.02 µM
Plasmodium falciparum [7]
  Ratio EC50: 11
[8]
  Papp at 0.5 h: 2370 nm/s

## CC(C)(C)c1ccc(-c2ccc3c(NCCCNCc4ccco4)ccnc3c2)cc1
[1]
  Ratio EC50: 9.7
HepG2
  EC50: 3.15 µM
[2]
  pKa: 9.47
[3]
  Ratio EC50: 4.5
[4]
  solubility at 18 h: 32 µM (≈ 13.2 µg/mL)
Plasmodium falciparum [5]
  EC50: 0.325 µM
Plasmodium falciparum [6]
  EC50: 0.704 µM
Plasmodium falciparum [7]
  Ratio EC50: 0.5
[8]
  Papp at 0.5 h: 2370 nm/s

## COc1cccc(CNCCCNc2ccnc3cc(-c4ccc(C(C)(C)C)cc4)ccc23)c1O
[1]
  Ratio EC50: 1.7
HepG2
  EC50: 0.69 µM
[2]
  pKa: 9.47
[3]
  Ratio EC50: 2.8
[4]
  solubility at 18 h: 32 µM (≈ 15 µg/mL)
Plasmodium falciparum [5]
  EC50: 0.418 µM
Plasmodium falciparum [6]
  EC50: 0.251 µM
Plasmodium falciparum [7]
  Ratio EC50: 1.7
[8]
  Papp at 0.5 h: 2370 nm/s

## CC(C)(C)c1ccc(-c2ccc3c(NCCCNCc4ccc5c(c4)OCO5)ccnc3c2)cc1
[1]
  Ratio EC50: 2.8
HepG2
  EC50: 1.37 µM
[2]
  pKa: 9.47
[3]
  Ratio EC50: 6.2
[4]
  solubility at 18 h: 32 µM (≈ 15 µg/mL)
Plasmodium falciparum [5]
  EC50: 0.49 µM
Plasmodium falciparum [6]
  EC50: 0.223 µM
Plasmodium falciparum [7]
  Ratio EC50: 2.2
[8]
  Papp at 0.5 h: 2370 nm/s

## c1ccc2c(-c3ccc4c(NCCCNCc5ccc6c(c5)OCO6)ccnc4c3)cccc2c1
[1]
  Ratio EC50: 12.2
HepG2
  EC50: 6.57 µM
[2]
  pKa: 9.47
[3]
  Ratio EC50: 11
[4]
  solubility at 18 h: 32 µM (≈ 14.8 µg/mL)
Plasmodium falciparum [5]
  EC50: 0.538 µM
Plasmodium falciparum [6]
  EC50: 0.598 µM
Plasmodium falciparum [7]
  Ratio EC50: 0.9
[8]
  Papp at 0.5 h: 2370 nm/s

## FC(F)(F)c1cc(-c2ccc3c(NCCCNCc4ccc5c(c4)OCO5)ccnc3c2)cc(C(F)(F)F)c1
[1]
  Ratio EC50: 1.9
HepG2
  EC50: 1.16 µM
[2]
  pKa: 9.47
[3]
  Ratio EC50: 4.1
[4]
  solubility at 18 h: 32 µM (≈ 17.5 µg/mL)
Plasmodium falciparum [5]
  EC50: 0.604 µM
Plasmodium falciparum [6]
  EC50: 0.284 µM
Plasmodium falciparum [7]
  Ratio EC50: 2.1
[8]
  Papp at 0.5 h: 2370 nm/s

## COc1ccc(F)cc1CNCCCNc1ccnc2cc(-c3cc(C(F)(F)F)cc(C(F)(F)F)c3)ccc12
[1]
  Ratio EC50: 1.1
HepG2
  EC50: 0.87 µM
[2]
  pKa: 9.47
[3]
  Ratio EC50: 9.4
[4]
  solubility at 18 h: 32 µM (≈ 17.6 µg/mL)
Plasmodium falciparum [5]
  EC50: 0.812 µM
Plasmodium falciparum [6]
  EC50: 0.092 µM
Plasmodium falciparum [7]
  Ratio EC50: 8.8
[8]
  Papp at 0.5 h: 2370 nm/s

## COc1cccc(CNCCCNc2ccnc3cc(-c4ccc(F)cc4)ccc23)c1O
[1]
  Ratio EC50: 8
HepG2
  EC50: 6.84 µM
[2]
  pKa: 9.47
[3]
  Ratio EC50: 742.9
[4]
  solubility at 18 h: 32 µM (≈ 13.8 µg/mL)
Plasmodium falciparum [5]
  EC50: 0.854 µM
Plasmodium falciparum [6]
  EC50: 0.009 µM
Plasmodium falciparum [7]
  Ratio EC50: 92.8
[8]
  Papp at 0.5 h: 2370 nm/s

Source: ChEMBL document CHEMBL1833887, “Synthesis and evaluation of 7-substituted 4-aminoquinoline analogues for antimalarial activity” (J Med Chem, 2011)
